Reference: ChEMBL document CHEMBL1122178, “N-Methylnalorphine: definition of N-allyl conformation for antagonism at the opiate receptor” (J Med Chem, 1982)

What was measured:
Opioid receptor [1] = target: T1, Opioid receptor (Mus musculus, UniProt P42866+P32300+P33534); test: Concentration required to inhibit the stereospecific [3H]diprenorphine binding Opioid receptors in the absence of sodium(Na+) was determined in mouse isolated vas deferens; assay type: protein assay
Opioid receptor [2] = target: T1, Opioid receptor; test: Concentration required to inhibit the stereospecific [3H]diprenorphine binding Opioid receptors in the presence of sodium(Na+) was determined in mouse isolated vas deferens; assay type: protein assay
[3] = target: T2, Opioid receptor (Mus musculus) (UniProt P42866+P32300+P33534); test: Opioid receptors antagonist potency in reversing the effects of normorphine was determined in mouse isolated vas deferens; assay type: functional, tissue-based
T2 sequence (P32300 whole entry, looked up): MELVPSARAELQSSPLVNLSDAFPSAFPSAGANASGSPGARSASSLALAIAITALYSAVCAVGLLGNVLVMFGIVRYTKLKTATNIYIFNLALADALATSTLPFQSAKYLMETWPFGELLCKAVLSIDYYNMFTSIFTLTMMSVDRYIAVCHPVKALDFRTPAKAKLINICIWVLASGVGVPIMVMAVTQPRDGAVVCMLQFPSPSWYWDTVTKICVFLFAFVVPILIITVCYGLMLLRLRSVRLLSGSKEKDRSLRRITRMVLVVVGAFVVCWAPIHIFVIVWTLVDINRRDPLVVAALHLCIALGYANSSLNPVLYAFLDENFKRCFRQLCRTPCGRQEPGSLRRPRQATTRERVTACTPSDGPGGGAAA
T2 sequence (P33534 whole entry, looked up): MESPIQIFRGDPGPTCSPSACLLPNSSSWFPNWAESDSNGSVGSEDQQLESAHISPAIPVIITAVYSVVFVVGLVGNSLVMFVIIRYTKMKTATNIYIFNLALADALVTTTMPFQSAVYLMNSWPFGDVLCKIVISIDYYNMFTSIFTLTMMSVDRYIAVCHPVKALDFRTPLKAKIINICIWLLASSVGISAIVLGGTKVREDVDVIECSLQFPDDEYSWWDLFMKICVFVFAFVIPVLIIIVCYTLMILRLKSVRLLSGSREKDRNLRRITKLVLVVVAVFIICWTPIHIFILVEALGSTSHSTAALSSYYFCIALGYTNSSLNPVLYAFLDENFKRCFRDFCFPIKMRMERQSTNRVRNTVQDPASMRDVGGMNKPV
T2 sequence (P42866 whole entry, looked up): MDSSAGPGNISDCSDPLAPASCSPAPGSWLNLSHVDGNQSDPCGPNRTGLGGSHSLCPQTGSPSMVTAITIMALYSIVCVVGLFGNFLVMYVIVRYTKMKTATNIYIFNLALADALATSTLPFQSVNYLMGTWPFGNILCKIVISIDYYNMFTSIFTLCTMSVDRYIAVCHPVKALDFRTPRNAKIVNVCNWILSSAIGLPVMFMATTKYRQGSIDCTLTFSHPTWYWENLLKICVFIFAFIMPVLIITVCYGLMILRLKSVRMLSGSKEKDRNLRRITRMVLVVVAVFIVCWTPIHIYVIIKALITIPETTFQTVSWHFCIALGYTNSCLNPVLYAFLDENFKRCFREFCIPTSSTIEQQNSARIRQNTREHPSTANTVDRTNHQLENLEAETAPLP

[4] = target: T2, Opioid receptor (Mus musculus); test: Opioid receptors antagonist potency in reversing the effects of Met5E was determined in mouse isolated vas deferens; assay type: functional, tissue-based
Outline: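 Electrically stimulated mouse isolated vas deferens. Antagonism is measured against agonist-induced effects, with Met⁵-enkephalin as the δ agonist. Antagonist potency is expressed as pA₂.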

C=CC[N+]1(C)CC[C@]23c4c5ccc(O)c4O[C@H]2[C@@H](O)C=CC3[C@H]1C5.[I-] (stereo in doubt; A)
IC50 (Opioid receptor [1]): 8.5 µM
IC50 (Opioid receptor [2]): 11.5 µM

C=CC[N+]1(C)CC[C@]23c4c5ccc(O)c4O[C@H]2[C@@H](O)C=CC3[C@H]1C5.[I-] (stereo in doubt; B)
IC50 (Opioid receptor [1]): 0.44 µM
IC50 (Opioid receptor [2]): 0.51 µM

C=CC[N+]1(C)CC[C@]23c4c5ccc(O)c4O[C@H]2[C@@H](O)C=CC3[C@H]1C5 (stereo in doubt; A)
Concentration [3]: 1250 nM
Concentration [4]: > 22 µM

C=CCN1CC[C@]23c4c5ccc(O)c4O[C@H]2[C@@H](O)C=C[C@H]3[C@H]1C5
Concentration [3]: 22.4 nM
Concentration [4]: 0.286 µM

C=CC[N+]1(C)CC[C@]23c4c5ccc(O)c4O[C@H]2[C@@H](O)C=CC3[C@H]1C5 (stereo in doubt; B)
Concentration [3]: 59.2 nM
Concentration [4]: 4.92 µM
